In ChEMBL document CHEMBL3352420, “Discovery of 2-pyridylureas as glucokinase activators” (J Med Chem, 2014):
pEC50: −log10 of the molar value. ≈ marks a conversion by molar mass, not a printed value.

How the values were obtained:
Hexokinase-4 [1] = biological target: T1, Hexokinase-4 (Homo sapiens, UniProt P35557); test: Activation of purified human glucokinase isoform 3 (13 to 466 aa) using 5 mM glucose by spectrophotometry in presence of NAD+ and glucose 6-phosphate dehydrogenase in presence of 4% HSA; conditions: for pEC50: read-out: EC50
T1 sequence (P35557 whole entry): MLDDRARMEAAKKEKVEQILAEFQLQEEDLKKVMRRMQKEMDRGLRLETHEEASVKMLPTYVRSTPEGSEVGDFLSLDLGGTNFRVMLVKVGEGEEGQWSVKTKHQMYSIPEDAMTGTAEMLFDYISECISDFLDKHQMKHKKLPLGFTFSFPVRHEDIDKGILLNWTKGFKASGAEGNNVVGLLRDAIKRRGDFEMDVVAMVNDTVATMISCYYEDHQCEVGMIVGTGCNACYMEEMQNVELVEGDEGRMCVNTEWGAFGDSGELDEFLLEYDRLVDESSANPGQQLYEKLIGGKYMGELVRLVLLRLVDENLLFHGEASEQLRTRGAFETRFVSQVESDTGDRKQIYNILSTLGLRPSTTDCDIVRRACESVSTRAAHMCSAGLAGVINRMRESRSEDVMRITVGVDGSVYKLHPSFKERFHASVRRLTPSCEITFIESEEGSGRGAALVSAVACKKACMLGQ

[2] = Extraction ratio in mouse liver microsomes at 1 uM up to 20 mins by LC-MS/MS analysis; format: ADME; conditions: read-out: ERH
Hexokinase-4 [3] = biological target: T1, Hexokinase-4; test: Activation of purified human glucokinase isoform 3 (13 to 466 aa) using 5 mM glucose by spectrophotometry in presence of NAD+ and glucose 6-phosphate dehydrogenase
[4] = Extraction ratio in human liver microsomes at 1 uM up to 20 mins by LC-MS/MS analysis; format: ADME; conditions: read-out: ERH
[5] = Plasma concentration in C57BL/6 mouse at 30 mg/kg, po measured at 2.5 hrs; format: ADME, organism-based; parameters: dose 30 mg/kg, route oral
Outline: (§1)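 C57BL/6 mice in the OGTT study, dosed orally at 3, 10 or 30 mg/kg. Plasma concentrations are means at 2.5 h postdose, n = 8 per dose group.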

Mus musculus [6] = test: Antidiabetic activity in C57BL/6 mouse assessed as reduction in glucose AUC level at 3 mg/kg, po by oral glucose tolerance test relative to control; format: functional; parameters: scale not given: the % may be the effect or the level left
Outline: (§2)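 Dose–response oral glucose tolerance test in C57BL/6 mice at 3, 10 and 30 mg/kg po. Glucose AUC reduction is reported with p < 0.05 significance. Glucose min is the lowest glucose at the 2 h time point for any animal, n = 8.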

[7] = Half life in fed CD-1 mouse at 1 mg/kg, iv as single dose; format: ADME, organism-based; parameters: dose 1 mg/kg, route intravenous; conditions: in vivo
Outline: (§3)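 Male CD-1 mice, fed, given a single 1 mg/kg iv dose as a solution in 40% PEG400/20% EtOH/40% saline (v/v). Parameters are calculated from arithmetic mean plasma concentrations, n = 3 per time point.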

[8] = Volume of distribution at steady state in fed CD-1 mouse at 1 mg/kg, iv as single dose; format: ADME, organism-based; parameters: dose 1 mg/kg, route intravenous; conditions: in vivo, read-out: Vdss; outline: as §3
[9] = AUC (infinity) in fed CD-1 mouse at 1 mg/kg, iv as single dose; format: ADME, organism-based; parameters: time infinity, dose 1 mg/kg, route intravenous; conditions: plasma; outline: as §3
Mus musculus [10] = test: Antidiabetic activity in ob/ob mouse assessed as reduction in fasting blood glucose at 3 mg/kg, po bid for 14 days by oral glucose tolerance test (reference value: 187.9 mg/dL); format: functional; conditions: dose 100 mg/kg, in the assay text read “at 100 mg/kg” for “at 3 mg/kg”
Outline: (§4)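 ob/ob mice dosed orally b.i.d. at 3, 30 and 100 mg/kg for 14 days. On day 14 an OGTT is run, with fasting blood glucose read at −0.5 h and glucose excursion as AUC reduction. Significance is taken at p < 0.05.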

[11] = Cmax in fed CD-1 mouse at 10 mg/kg, po as single dose; format: ADME, organism-based; parameters: dose 10 mg/kg, route oral; conditions: in vivo
Outline: (§5)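 Male CD-1 mice, fed, given a single 10 mg/kg oral dose as a suspension in aqueous 1% CMC/0.05% Tween 80 (w/v). Parameters are calculated from arithmetic mean plasma concentrations, n = 3 per time point.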

[12] = Solubility of the compound at pH 6.5; format: physicochemical; conditions: buffer
[13] = AUClast in fed CD-1 mouse at 1 mg/kg, iv as single dose; format: ADME, organism-based; parameters: time 0 - last, dose 1 mg/kg, route intravenous; conditions: plasma; outline: as §3
[14] = Plasma protein binding in human; format: ADME, cell-free; conditions: read-out: PPB (converted)
Mus musculus [15] = test: Antidiabetic activity in ob/ob mouse assessed as reduction in glucose excursion at 3 mg/kg, po bid for 14 days by oral glucose tolerance test; format: functional; parameters: scale not given: the % may be the effect or the level left; outline: as §4
[16] = Plasma protein binding in mouse; format: ADME; conditions: read-out: PPB (converted)
[17] = Fraction unbound in human plasma; format: ADME, cell-free
Mus musculus [18] = test: Antidiabetic activity in C57BL/6 mouse assessed as reduction in glucose AUC level at 30 mg/kg, po by oral glucose tolerance test relative to control; format: functional; parameters: scale not given: the % may be the effect or the level left; outline: as §2
[19] = Permeability across pig LLC-PK cells; format: ADME, cell-based, Sus scrofa
[20] = Oral bioavailability in fed CD-1 mouse at 10 mg/kg as single dose; format: ADME, organism-based; conditions: in vivo; outline: as §5
[21] = Extraction ratio in fed CD-1 mouse at 1 mg/kg, iv as single dose; format: ADME, organism-based; parameters: dose 1 mg/kg, route intravenous; conditions: in vivo, read-out: ERH
Outline: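 Male CD-1 mice, fed, given a single 1 mg/kg iv dose in 40% PEG400/20% EtOH/40% saline (v/v). Extraction ratio is calculated from clearance using a mouse hepatic blood flow of 90 mL min−1 kg−1. Plasma concentrations are arithmetic means, n = 3 per time point.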

[22] = AUC (infinity) in fed CD-1 mouse at 10 mg/kg, po as single dose; format: ADME, organism-based; parameters: time infinity, dose 10 mg/kg, route oral; conditions: plasma; outline: as §5
Mus musculus [23] = test: Antidiabetic activity in ob/ob mouse assessed as reduction in glucose excursion at 30 mg/kg, po bid for 14 days by oral glucose tolerance test; format: functional; parameters: scale not given: the % may be the effect or the level left; outline: as §4
[24] = AUClast in fed CD-1 mouse at 10 mg/kg, po as single dose; format: ADME, organism-based; parameters: time 0 - last, dose 10 mg/kg, route oral; conditions: plasma; outline: as §5
[25] = Plasma concentration in C57BL/6 mouse at 10 mg/kg, po measured at 2.5 hrs; format: ADME, organism-based; parameters: dose 10 mg/kg, route oral; outline: as §1
[26] = Tmax in fed CD-1 mouse at 10 mg/kg, po as single dose; format: ADME, organism-based; parameters: dose 10 mg/kg, route oral; conditions: in vivo; outline: as §5
[27] = Solubility of the compound at pH 1.2; format: physicochemical; conditions: buffer
[28] = Plasma concentration in C57BL/6 mouse at 3 mg/kg, po measured at 2.5 hrs; format: ADME, organism-based; parameters: dose 3 mg/kg, route oral; outline: as §1
Mus musculus [29] = test: Antidiabetic activity in ob/ob mouse assessed as reduction in glucose excursion at 100 mg/kg, po bid for 14 days by oral glucose tolerance test; format: functional; parameters: scale not given: the % may be the effect or the level left; outline: as §4
Mus musculus [30] = test: Antidiabetic activity in C57BL/6 mouse assessed as reduction in glucose AUC level at 10 mg/kg, po by oral glucose tolerance test relative to control; format: functional; parameters: scale not given: the % may be the effect or the level left; outline: as §2
[31] = Solubility of the compound at pH 7.4; format: physicochemical; conditions: buffer
Mus musculus [32] = test: Antidiabetic activity in C57BL/6 mouse assessed as minimum glucose level at 30 mg/kg, po measured at 2 hrs by oral glucose tolerance test relative to control; format: functional; outline: as §2
[33] = Clearance in fed CD-1 mouse at 1 mg/kg, iv as single dose; format: ADME, organism-based; parameters: dose 1 mg/kg, route intravenous; conditions: in vivo; outline: as §3

## CNC(=O)Nc1ncc(SCCCO)cc1Oc1cccnc1C
Hexokinase-4 [1]
  pEC50: 6.15
[2]
  hepatic extraction ratio at 20 min, 1 µM: 0.19
Hexokinase-4 [3]
  pEC50: 6.26
[4]
  hepatic extraction ratio at 20 min, 1 µM: 0.15

## CCc1ncccc1Oc1cc(Sc2ccccn2)cnc1NC(=O)NCCO
Hexokinase-4 [1]
  pEC50: 5.55
Hexokinase-4 [3]
  pEC50: 5.67

## CCc1ncccc1Oc1cc(Sc2ccccn2)cnc1NC(=O)NCc1ccccc1O
Hexokinase-4 [1]
  pEC50: 5.23
Hexokinase-4 [3]
  pEC50: 6.41

## CCc1ncccc1Oc1cc(Sc2ccccn2)cnc1NC(=O)NCc1ccc(O)cc1
Hexokinase-4 [1]
  pEC50: 5.82
Hexokinase-4 [3]
  pEC50: 6.76

## CNC(=O)Nc1ncc(SC2CCN(C(=O)OC(C)(C)C)CC2)cc1Oc1cccnc1C
Hexokinase-4 [1]
  pEC50: 6.26
[2]
  hepatic extraction ratio at 20 min, 1 µM: 0.9
Hexokinase-4 [3]
  pEC50: 6.88
[4]
  hepatic extraction ratio at 20 min, 1 µM: 0.95

## CCc1ncccc1Oc1cc(Sc2ccccn2)cnc1NC=O
Hexokinase-4 [1]
  pEC50: 4.38
Hexokinase-4 [3]
  pEC50: 4.88

## CNC(=O)Nc1ncc(SCc2ccccc2)cc1Oc1cccnc1C
Hexokinase-4 [1]
  pEC50: 5.93
[2]
  hepatic extraction ratio at 20 min, 1 µM: 0.93
Hexokinase-4 [3]
  pEC50: 6.76
[4]
  hepatic extraction ratio at 20 min, 1 µM: 0.93

## CCNC(=O)Nc1ncc(Sc2ccccn2)cc1Oc1cccnc1CC
Hexokinase-4 [1]
  pEC50: 6.26
Hexokinase-4 [3]
  pEC50: 6.69

## CNC(=O)Nc1ncc(SC2CCOCC2)cc1Oc1cccnc1C
Hexokinase-4 [1]
  pEC50: 6.63
[2]
  hepatic extraction ratio at 20 min, 1 µM: 0.3
Hexokinase-4 [3]
  pEC50: 6.47
[4]
  hepatic extraction ratio at 20 min, 1 µM: 0.47

## CCc1ncccc1Oc1cc(Sc2ccccn2)cnc1NC(=O)NCc1ccccn1
Hexokinase-4 [1]
  pEC50: 5.40
Hexokinase-4 [3]
  pEC50: 5.79

## CNC(=O)Nc1ncc(SCCCOC)cc1Oc1cccnc1C
[5]
  concentration at 2.5 h: 633 ng/mL
Hexokinase-4 [1]
  pEC50: 6.51
Mus musculus [6]
  Activity: 8%
[7]
  half-life: 2.67 h
[8]
  Vd: 1.98 L/kg
[9]
  AUC(0-inf): 773 ng·h/mL
[2]
  hepatic extraction ratio at 20 min, 1 µM: 0.34
Mus musculus [10]
  Activity: 125.9 mg/dL
[11]
  Cmax: 2320 ng/mL
[12]
  solubility: 45 µg/mL (≈ 124 µM)
[13]
  AUC(0-t): 762 ng·h/mL
[14]
  fraction unbound: 0.38
Mus musculus [15]
  Activity: 18.4%
[16]
  fraction unbound: 0.26
[17]
  fraction unbound: 0.4
Mus musculus [18]
  Activity: 30.8%
[19]
  permeability: permeable
[20]
  bioavailability: 67.8%
[21]
  hepatic extraction ratio: 0.239
[22]
  AUC(0-inf): 5240 ng·h/mL
Mus musculus [23]
  Activity: 33.3%
[24]
  AUC(0-t): 5030 ng·h/mL
Hexokinase-4 [3]
  pEC50: 6.74
[25]
  concentration at 2.5 h: 178 ng/mL
[26]
  Tmax: 0.5 h
[27]
  solubility: > 1000 µg/mL
[28]
  concentration at 2.5 h: 46 ng/mL
Mus musculus [29]
  Activity: 30.8%
Mus musculus [30]
  Activity: 28.6%
[4]
  hepatic extraction ratio at 20 min, 1 µM: 0.32
[31]
  solubility: 282 µg/mL (≈ 778 µM)
Mus musculus [32]
  Activity: 73 mg/dL
[33]
  clearance: 21.5 mL/min/kg

## CCc1ncccc1Oc1cc(Sc2ccccn2)cnc1NC(C)=O
Hexokinase-4 [1]
  EC50: Not Active
Hexokinase-4 [3]
  pEC50: < 4.30

## CNC(=O)Nc1ncc(Sc2ccccn2)cc1Oc1cccnc1C
Hexokinase-4 [1]
  pEC50: 5.73
[2]
  hepatic extraction ratio at 20 min, 1 µM: 0.68
Hexokinase-4 [3]
  pEC50: 6.58
[4]
  hepatic extraction ratio at 20 min, 1 µM: 0.37
